Results reported in ChEMBL document CHEMBL4811225 (J Med Chem, 2021).
Where a SMILES comes first, the peptide text is derived from it. Bridges are numbered along the chain shown (N, C = ends).

Experiments:
[1] = molecular target: Neuronal acetylcholine receptor; alpha9/alpha10 (Homo sapiens, UniProt Q9GZZ6+Q9UGM1); assay: Inhibition of human alpha9alpha10 nAChR expressed in Xenopus laevis oocytes assessed as inhibition of acetylcholine-induced current response by two-electrode voltage-clamp method; type: cell-based, Oocyte
Summary of the method: (§1)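 Two-electrode voltage clamp of stage IV–V oocytes 1–5 days after equal-ratio cRNA injection; ACh 100 μM (β2-containing subtypes, α9α10), 1 s every 60 s in frog saline. Peptide perfused up to 1 μM, responses normalized to mean of three control responses; above 1 μM, 5 min static bath. IC50 with 95% CI; n = oocytes.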

[2] = organism: Homo sapiens; assay: Selectivity ratio of IC50 for human alpha9alpha10 nAChR to IC50 for human alpha6/alpha3beta4 nAChR
Summary of the method: (§2)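 Ratio of each subtype's IC50, from TEVC inhibition of ACh-evoked currents in X. laevis oocytes, to the IC50 at the same species' α6/α3β4 nAChR; IC50 values with 95% CI, n = number of oocytes.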

[3] = organism: Rattus norvegicus; assay: Selectivity ratio of IC50 for rat alpha3beta4 nAChR to IC50 for rat alpha6/alpha3beta4 nAChR; summary of the method: as §2
[4] = molecular target: Nicotinic acetylcholine receptor alpha6/alpha3/beta4 (Rattus norvegicus, UniProt P04757+P12392+P43143); type: cell-based, Oocyte
Nicotinic acetylcholine receptor alpha6/alpha3/beta4, sequence (P04757 whole entry): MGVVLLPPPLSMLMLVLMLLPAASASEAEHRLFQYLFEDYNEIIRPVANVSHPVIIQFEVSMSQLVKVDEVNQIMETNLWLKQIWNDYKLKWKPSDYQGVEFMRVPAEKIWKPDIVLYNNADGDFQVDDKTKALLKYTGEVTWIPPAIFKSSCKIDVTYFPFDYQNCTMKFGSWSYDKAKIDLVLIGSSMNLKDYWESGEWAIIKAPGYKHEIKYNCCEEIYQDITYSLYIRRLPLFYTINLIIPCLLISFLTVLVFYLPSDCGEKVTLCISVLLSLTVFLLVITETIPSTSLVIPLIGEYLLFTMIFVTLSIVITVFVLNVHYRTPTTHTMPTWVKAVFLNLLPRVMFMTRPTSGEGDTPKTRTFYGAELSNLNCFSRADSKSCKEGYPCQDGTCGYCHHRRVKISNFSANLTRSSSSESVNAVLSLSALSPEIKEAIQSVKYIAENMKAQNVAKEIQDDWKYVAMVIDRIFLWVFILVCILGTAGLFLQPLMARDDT
Nicotinic acetylcholine receptor alpha6/alpha3/beta4, sequence (P12392 whole entry): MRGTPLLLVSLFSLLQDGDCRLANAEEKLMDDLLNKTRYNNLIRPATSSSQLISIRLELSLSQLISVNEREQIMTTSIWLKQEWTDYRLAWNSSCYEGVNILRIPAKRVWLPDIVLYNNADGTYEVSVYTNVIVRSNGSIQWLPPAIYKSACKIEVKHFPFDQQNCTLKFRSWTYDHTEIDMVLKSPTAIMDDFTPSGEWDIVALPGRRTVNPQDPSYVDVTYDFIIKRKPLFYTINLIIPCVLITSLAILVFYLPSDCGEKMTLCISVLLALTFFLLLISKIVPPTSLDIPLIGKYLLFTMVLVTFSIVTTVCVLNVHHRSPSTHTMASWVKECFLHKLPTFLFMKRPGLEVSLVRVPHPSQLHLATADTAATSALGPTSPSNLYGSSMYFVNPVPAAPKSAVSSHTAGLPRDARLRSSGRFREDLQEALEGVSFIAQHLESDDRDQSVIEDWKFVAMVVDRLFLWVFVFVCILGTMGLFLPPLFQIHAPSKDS
Nicotinic acetylcholine receptor alpha6/alpha3/beta4, sequence (P43143 whole entry): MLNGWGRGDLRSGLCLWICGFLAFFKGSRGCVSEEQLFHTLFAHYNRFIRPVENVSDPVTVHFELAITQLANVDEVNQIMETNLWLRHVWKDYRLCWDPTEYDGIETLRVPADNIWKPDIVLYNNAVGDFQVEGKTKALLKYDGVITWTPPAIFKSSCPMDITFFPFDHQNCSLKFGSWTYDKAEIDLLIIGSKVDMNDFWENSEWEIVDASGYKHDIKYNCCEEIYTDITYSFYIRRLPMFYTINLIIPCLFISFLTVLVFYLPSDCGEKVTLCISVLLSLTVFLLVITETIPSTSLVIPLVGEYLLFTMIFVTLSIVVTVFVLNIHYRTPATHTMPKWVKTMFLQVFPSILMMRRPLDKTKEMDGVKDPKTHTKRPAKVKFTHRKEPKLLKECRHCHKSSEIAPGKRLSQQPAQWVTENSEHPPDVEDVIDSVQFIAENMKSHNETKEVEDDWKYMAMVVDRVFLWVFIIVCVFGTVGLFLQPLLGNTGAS

[5] = organism: Homo sapiens; assay: Selectivity ratio of IC50 for human alpha2beta2 nAChR to IC50 for human alpha6/alpha3beta4 nAChR; summary of the method: as §2
[6] = molecular target: Neuronal acetylcholine receptor; alpha2/beta4 (Rattus norvegicus, UniProt P12389+P12392); assay: Inhibition of rat alpha2beta4 nAChR expressed in Xenopus laevis oocytes assessed as inhibition of acetylcholine-induced current response by two-electrode voltage-clamp method; type: cell-based, Oocyte
Summary of the method: (§3)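 TEVC on stage IV–V oocytes 1–5 days after equal-ratio cRNA injection (α2β4, α3β4, α4β4, α7). ACh 300 μM, 1 s pulses at 60 s intervals under frog saline perfusion. Peptide perfused to 1 μM, normalized to average of three control responses; higher concentrations by 5 min static bath. IC50 with 95% CI, n oocytes.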

[7] = molecular target: Neuronal acetylcholine receptor subunit alpha-7 (Rattus norvegicus, UniProt Q05941); type: cell-based, Oocyte
Neuronal acetylcholine receptor subunit alpha-7 (Rattus norvegicus, UniProt Q05941), sequence (Q05941 whole entry): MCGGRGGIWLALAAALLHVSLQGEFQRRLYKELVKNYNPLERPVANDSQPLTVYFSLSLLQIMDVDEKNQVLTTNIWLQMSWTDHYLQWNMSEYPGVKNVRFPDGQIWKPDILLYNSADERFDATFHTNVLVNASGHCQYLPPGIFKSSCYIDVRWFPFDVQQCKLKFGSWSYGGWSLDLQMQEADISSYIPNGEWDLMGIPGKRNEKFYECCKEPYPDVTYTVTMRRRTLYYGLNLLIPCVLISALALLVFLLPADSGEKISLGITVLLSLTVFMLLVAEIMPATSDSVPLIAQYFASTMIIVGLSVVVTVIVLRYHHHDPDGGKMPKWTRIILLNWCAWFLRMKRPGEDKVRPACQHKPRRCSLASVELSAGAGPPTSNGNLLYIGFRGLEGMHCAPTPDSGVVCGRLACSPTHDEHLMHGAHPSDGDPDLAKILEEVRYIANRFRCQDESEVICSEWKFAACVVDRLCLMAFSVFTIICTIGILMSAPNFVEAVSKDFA

[8] = molecular target: Neuronal acetylcholine receptor; alpha2/beta4 (Rattus norvegicus) (UniProt P12389+P12392); assay: Inhibition of rat alpha2beta4 nAChR expressed in Xenopus laevis oocytes assessed as inhibition of acetylcholine-induced current response at 10 uM by two-electrode voltage-clamp method relative to control; type: cell-based; conditions: Oocyte
Summary of the method: (§4)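 Stage IV–V X. laevis oocytes expressing equal-ratio cRNAs of α2β4, α3β4, α4β4 or α7 subunits; TEVC 1–5 days after injection. ACh 300 μM, 1 s at 60 s intervals. 10 μM peptide as 5 min static bath, normalized to ACh response after 5 min bath of control saline; mean ± SD, n = 4.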

[9] = organism: Rattus norvegicus; assay: Selectivity ratio of IC50 for rat alpha2beta4 nAChR to IC50 for rat alpha6/alpha3beta4 nAChR; summary of the method: as §2
[10] = organism: Homo sapiens; assay: Selectivity ratio of IC50 for human alpha2beta4 nAChR to IC50 for human alpha6/alpha3beta4 nAChR; summary of the method: as §2
[11] = molecular target: Neuronal acetylcholine receptor; alpha2/beta2 (Rattus norvegicus, UniProt P12389+P12390); assay: Inhibition of rat alpha2beta2 nAChR expressed in Xenopus laevis oocytes assessed as inhibition of acetylcholine-induced current response by two-electrode voltage-clamp method; type: cell-based, Oocyte; summary of the method: as §1
[12] = molecular target: Neuronal acetylcholine receptor; alpha3/beta2 (Rattus norvegicus, UniProt P04757+P12390); type: cell-based, Oocyte
Neuronal acetylcholine receptor; alpha3/beta2 (Rattus norvegicus, UniProt P04757+P12390), sequence (P04757 whole entry): as the sequence (P04757 whole entry) above
Neuronal acetylcholine receptor; alpha3/beta2 (Rattus norvegicus, UniProt P04757+P12390), sequence (P12390 whole entry): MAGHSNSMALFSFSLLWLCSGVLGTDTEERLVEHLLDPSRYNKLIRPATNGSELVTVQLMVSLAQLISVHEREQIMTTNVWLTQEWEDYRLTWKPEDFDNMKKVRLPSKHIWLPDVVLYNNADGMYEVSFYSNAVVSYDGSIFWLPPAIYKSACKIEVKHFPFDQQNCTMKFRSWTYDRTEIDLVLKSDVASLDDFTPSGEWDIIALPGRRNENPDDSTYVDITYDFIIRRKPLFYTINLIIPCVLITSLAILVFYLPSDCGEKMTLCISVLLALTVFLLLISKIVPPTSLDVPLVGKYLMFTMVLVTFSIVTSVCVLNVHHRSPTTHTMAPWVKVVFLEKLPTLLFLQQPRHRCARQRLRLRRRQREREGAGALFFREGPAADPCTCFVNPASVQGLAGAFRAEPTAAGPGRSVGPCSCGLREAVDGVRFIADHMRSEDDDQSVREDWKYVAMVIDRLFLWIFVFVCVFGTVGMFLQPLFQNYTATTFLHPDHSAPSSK

[13] = organism: Homo sapiens; assay: Selectivity ratio of IC50 for human alpha4beta4 nAChR to IC50 for human alpha6/alpha3beta4 nAChR; summary of the method: as §2
[14] = molecular target: Neuronal acetylcholine receptor; alpha3/beta4 (Rattus norvegicus, UniProt P04757+P12392); type: cell-based, Oocyte
[15] = molecular target: Neuronal acetylcholine receptor; alpha4/beta4 (Rattus norvegicus) (UniProt P09483+P12392); assay: Inhibition of rat alpha4beta4 nAChR expressed in Xenopus laevis oocytes assessed as inhibition of acetylcholine-induced current response at 10 uM by two-electrode voltage-clamp method relative to control; type: cell-based; conditions: Oocyte; summary of the method: as §4
[16] = molecular target: Neuronal acetylcholine receptor; alpha3/alpha6/beta2/beta3 (Homo sapiens, UniProt P17787+P32297+Q05901+Q15825); assay: Inhibition of human alpha6/alpha3beta2beta3 nAChR expressed in Xenopus laevis oocytes assessed as inhibition of acetylcholine-induced current response by two-electrode voltage-clamp method; type: cell-based, Oocyte; summary of the method: as §1
[17] = tested on: Oocyte; assay: Inhibition of human alpha4beta4 nAChR expressed in Xenopus laevis oocytes assessed as inhibition of acetylcholine-induced current response at 10 uM by two-electrode voltage-clamp method relative to control; type: cell-based; summary of the method: as §4
[18] = organism: Rattus norvegicus; assay: Selectivity ratio of IC50 for rat alpha2beta2 nAChR to IC50 for rat alpha6/alpha3beta4 nAChR; summary of the method: as §2
[19] = molecular target: Nicotinic acetylcholine receptor alpha9/alpha10 (Rattus norvegicus, UniProt P43144+Q9JLB5); assay: Inhibition of rat alpha9alpha10 nAChR expressed in Xenopus laevis oocytes assessed as inhibition of acetylcholine-induced current response by two-electrode voltage-clamp method; type: cell-based, Oocyte; summary of the method: as §1
[20] = organism: Rattus norvegicus; assay: Selectivity ratio of IC50 for rat alpha4beta4 nAChR to IC50 for rat alpha6/alpha3beta4 nAChR; summary of the method: as §2
[21] = organism: Homo sapiens; assay: Selectivity ratio of IC50 for human alpha4beta2 nAChR to IC50 for human alpha6/alpha3beta4 nAChR; summary of the method: as §2
[22] = organism: Homo sapiens; assay: Selectivity ratio of IC50 for human alpha6/alpha3beta2beta3 nAChR to IC50 for human alpha6/alpha3beta4 nAChR; summary of the method: as §2
[23] = molecular target: Neuronal acetylcholine receptor subunit alpha-7 (Homo sapiens, UniProt P36544); assay: Inhibition of human alpha7 nAChR expressed in Xenopus laevis oocytes assessed as inhibition of acetylcholine-induced current response by two-electrode voltage-clamp method; type: cell-based, Oocyte; summary of the method: as §3
[24] = organism: Rattus norvegicus; assay: Selectivity ratio of IC50 for rat alpha4beta2 nAChR to IC50 for rat alpha6/alpha3beta4 nAChR; summary of the method: as §2
[25] = Inhibition of human alpha4beta4 nAChR expressed in Xenopus laevis oocytes assessed as inhibition of acetylcholine-induced current response by two-electrode voltage-clamp method; type: cell-based; conditions: Oocyte; summary of the method: as §3
[26] = molecular target: Nicotinic acetylcholine receptor alpha6/alpha3/beta2/beta3 (Rattus norvegicus, UniProt P04757+P12390+P12391+P43143); type: cell-based, Oocyte
Nicotinic acetylcholine receptor alpha6/alpha3/beta2/beta3, sequence (P04757 whole entry): as the sequence (P04757 whole entry) above
Nicotinic acetylcholine receptor alpha6/alpha3/beta2/beta3, sequence (P12390 whole entry): as the sequence (P12390 whole entry) above
Nicotinic acetylcholine receptor alpha6/alpha3/beta2/beta3, sequence (P12391 whole entry): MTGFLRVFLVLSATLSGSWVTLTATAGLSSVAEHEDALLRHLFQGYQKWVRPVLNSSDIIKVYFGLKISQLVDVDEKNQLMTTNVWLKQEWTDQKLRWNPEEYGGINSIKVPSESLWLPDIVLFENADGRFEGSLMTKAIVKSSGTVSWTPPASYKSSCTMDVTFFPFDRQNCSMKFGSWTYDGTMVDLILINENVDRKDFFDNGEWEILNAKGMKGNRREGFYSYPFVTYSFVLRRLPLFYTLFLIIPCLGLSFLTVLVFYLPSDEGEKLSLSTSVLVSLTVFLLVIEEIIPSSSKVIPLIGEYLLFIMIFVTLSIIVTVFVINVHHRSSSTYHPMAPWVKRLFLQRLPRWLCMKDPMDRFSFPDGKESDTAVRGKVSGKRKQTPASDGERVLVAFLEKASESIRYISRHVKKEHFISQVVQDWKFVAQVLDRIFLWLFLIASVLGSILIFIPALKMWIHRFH
Nicotinic acetylcholine receptor alpha6/alpha3/beta2/beta3, sequence (P43143 whole entry): as the sequence (P43143 whole entry) above

[27] = molecular target: Neuronal acetylcholine receptor; alpha3/beta2 (Homo sapiens, UniProt P17787+P32297); assay: Inhibition of human alpha3beta2 nAChR expressed in Xenopus laevis oocytes assessed as inhibition of acetylcholine-induced current response by two-electrode voltage-clamp method; type: cell-based, Oocyte; summary of the method: as §1
[28] = molecular target: Neuronal acetylcholine receptor; alpha3/beta4 (Homo sapiens, UniProt P30926+P32297); assay: Inhibition of human alpha3beta4 nAChR expressed in Xenopus laevis oocytes assessed as inhibition of acetylcholine-induced current response by two-electrode voltage-clamp method; type: cell-based, Oocyte; summary of the method: as §3
[29] = molecular target: Neuronal acetylcholine receptor; alpha4/beta2 (Homo sapiens, UniProt P17787+P43681); assay: Inhibition of human alpha4beta2 nAChR expressed in Xenopus laevis oocytes assessed as inhibition of acetylcholine-induced current response by two-electrode voltage-clamp method; type: cell-based, Oocyte; summary of the method: as §1
[30] = molecular target: Neuronal acetylcholine receptor; alpha2/beta2 (Homo sapiens, UniProt P17787+Q15822); assay: Inhibition of human alpha2beta2 nAChR expressed in Xenopus laevis oocytes assessed as inhibition of acetylcholine-induced current response by two-electrode voltage-clamp method; type: cell-based, Oocyte; summary of the method: as §1
[31] = molecular target: Neuronal acetylcholine receptor; alpha4/beta2 (Rattus norvegicus, UniProt P09483+P12390); type: cell-based, Oocyte
[32] = molecular target: Neuronal acetylcholine receptor; alpha4/beta4 (Rattus norvegicus, UniProt P09483+P12392); type: cell-based, Oocyte

Structure (SMILES): CC(C)C[C@@H]1NC(=O)[C@H](C)NC(=O)[C@H](CCCNC(=N)N)NC(=O)[C@H](Cc2cnc[nH]2)NC(=O)[C@H](CCCNC(=N)N)NC(=O)[C@H](C)NC(=O)[C@H](CCCNC(=N)N)NC(=O)[C@@H]2CSSC[C@H](NC(=O)CN)C(=O)N[C@@H](CSSC[C@@H](C(N)=O)NC1=O)C(=O)N[C@@H](CO)C(=O)N[C@@H](Cc1cnc[nH]1)C(=O)N1CCC[C@H]1C(=O)N[C@@H](C(C)C)C(=O)N2 (H-GCCSHPVCRARHRALC-NH2; disulfide 2-8, 3-16)
- IC50 [1]: 0.576 µM
- Ratio IC50 [2]: 104
- Ratio IC50 [3]: > 3180
- IC50 [4]: > 10 µM
- Ratio IC50 [5]: > 1800
- IC50 [6]: > 10 µM
- IC50 [7]: 3.94 µM
- inhibition [8]: 85%
- Ratio IC50 [9]: > 3180
- Ratio IC50 [10]: > 1800
- IC50 [11]: > 10 µM
- IC50 [12]: 9.51 µM
- Ratio IC50 [13]: > 1800
- IC50 [14]: > 10 µM
- inhibition [15]: 82%
- IC50 [16]: 0.00555 µM
- inhibition [17]: 92%
- Ratio IC50 [18]: > 3180
- IC50 [19]: 0.667 µM
- Ratio IC50 [20]: > 3180
- Ratio IC50 [21]: > 1800
- Ratio IC50 [22]: 1
- IC50 [23]: 5.56 µM
- Ratio IC50 [24]: > 3180
- IC50 [25]: > 10 µM
- IC50 [26]: 0.00314 µM
- IC50 [27]: 12.2 µM
- IC50 [28]: 9.06 µM
- IC50 [29]: > 10 µM
- IC50 [30]: > 10 µM
- IC50 [31]: > 10 µM

Structure (SMILES): CC(C)C[C@@H]1NC(=O)[C@H](C)NC(=O)[C@@H]2CCCN2C(=O)[C@H](CCC(=O)O)NC(=O)[C@H](CCCNC(=N)N)NC(=O)[C@H](C)NC(=O)[C@H](Cc2cnc[nH]2)NC(=O)[C@@H]2CSSC[C@H](NC(=O)CN)C(=O)N[C@@H](CSSC[C@@H](C(N)=O)NC1=O)C(=O)N[C@@H](CO)C(=O)N[C@@H](Cc1cnc[nH]1)C(=O)N1CCC[C@H]1C(=O)N[C@@H](Cc1cnc[nH]1)C(=O)N2 (H-GCCSHPHCHAREPALC-NH2; disulfide 2-8, 3-16)
- IC50 [4]: 0.0438 µM
- IC50 [7]: > 10 µM
- IC50 [12]: > 10 µM
- IC50 [14]: > 10 µM
- IC50 [26]: 0.0438 µM
- IC50 [32]: > 10 µM
- IC50 [31]: > 10 µM
